Experimental data: ChEMBL document CHEMBL1157565, “Discovery of 1-[3-(4-bromo-2-methyl-2h-pyrazol-3-yl)-4-methoxyphenyl]-3-(2,4-difluorophenyl)urea (nelotanserin) and related 5-hydroxytryptamine2A inverse agonists for the treatment of insomnia” (J Med Chem, 2010)
Activity calls are given as the source filed them. The calls are words filed in the database; no cut-off is given here.

Experiments:
[1] = biological target: T1, 5-hydroxytryptamine receptor 2A (Homo sapiens, UniProt P28223); test: Activity at human 5HT2A receptor expressed in HEK293 cells assessed as [3H]inositol phosphate production by scintillation counting; type: functional, cell-based
Outline: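 HEK-293 cells transiently transfected with a mutated, constitutively active h5-HT2A receptor, labeled 18 h with […] [3H]myoinositol in serum- and myoinositol-free DMEM. Then 3 h at 37 °C in HBSS with LiCl (10 mM final), pargyline and compound. Lysis with ice-cold 0.1 M formic acid; total [3H]IP separated on AG1-X8 resin and counted by scintillation. Inverse-agonist pIC50.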

[2] = biological target: T1, 5-hydroxytryptamine receptor 2A; test: Displacement of [125I]DOI from human recombinant 5HT2A receptor expressed in HEK293 cells by scintillation counting
[3] = biological target: T2, 5-hydroxytryptamine receptor 2C (Homo sapiens, UniProt P28335); test: Displacement of [125I]DOI from human recombinant 5HT2C receptor expressed in HEK293 cells by scintillation counting
T2 sequence (P28335 whole entry): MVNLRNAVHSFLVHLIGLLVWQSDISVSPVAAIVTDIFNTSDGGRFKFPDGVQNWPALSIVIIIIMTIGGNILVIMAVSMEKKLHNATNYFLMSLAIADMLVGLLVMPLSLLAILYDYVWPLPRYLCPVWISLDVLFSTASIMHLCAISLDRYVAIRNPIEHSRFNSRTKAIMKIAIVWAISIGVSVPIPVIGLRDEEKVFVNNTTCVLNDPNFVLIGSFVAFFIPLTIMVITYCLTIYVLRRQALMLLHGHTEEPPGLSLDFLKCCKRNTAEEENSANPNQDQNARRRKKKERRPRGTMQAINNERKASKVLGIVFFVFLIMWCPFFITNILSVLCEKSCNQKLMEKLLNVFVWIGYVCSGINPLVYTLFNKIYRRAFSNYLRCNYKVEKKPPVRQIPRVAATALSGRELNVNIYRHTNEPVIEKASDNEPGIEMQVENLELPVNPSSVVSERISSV

[4] = biological target: T1, 5-hydroxytryptamine receptor 2A; test: Displacement of [3H]DOI from human recombinant 5HT2A receptor expressed in HEK293 cells by scintillation counting; type: cell-based; conditions: in the assay text read “[125I]DOI” for “[3H]DOI”
Outline: (§1)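 Crude membranes (5-25 μg protein) from HEK293 cells stably expressing human 5-HT2A or 5-HT2C. Radioligand [125I]DOI at 0.5 nM final; 10 μM cold DOI defines nonspecific binding. Buffer 20 mM HEPES pH 7.4, 10 mM MgCl2; 1 h at room temperature. Eight concentrations (1 pM–10 μM), each in triplicate. Vacuum filtration on GF/C, Tris wash, scintillation counting; pKi.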

[5] = biological target: T2, 5-hydroxytryptamine receptor 2C; test: Displacement of [3H]DOI from human recombinant 5HT2C receptor expressed in HEK293 cells by scintillation counting; type: cell-based; conditions: in the assay text read “[125I]DOI” for “[3H]DOI”; outline: as §1
[6] = Tmax in Wistar rat at 1.0 mg/kg, po; type: ADME, organism-based; set-up: dose 1 mg/kg, route oral; conditions: in vivo
Outline: (§2)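 Male Wistar rats, fasted overnight, single oral dose in 80% Tween-80/20% water. Jugular vein blood sampled serially over 24 h ([…]); sodium-heparin plasma stored at -70 °C, quantified by HPLC/MS/MS (LLOQ 1 ng/mL, ULOQ 2000 ng/mL). n = 2-3 animals; noncompartmental analysis; values as mean ± SD.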

[7] = Cmax in Wistar rat at 1.0 mg/kg, po; type: ADME, organism-based; set-up: dose 1 mg/kg, route oral; conditions: in vivo; outline: as §2
[8] = Half life in Wistar rat at 1.0 mg/kg, po; type: ADME, organism-based; set-up: dose 1 mg/kg, route oral; conditions: in vivo; outline: as §2
[9] = AUC (0 to infinity) in Wistar rat at 1.0 mg/kg, po; type: ADME, organism-based; set-up: time infinity, dose 1 mg/kg, route oral; conditions: plasma; outline: as §2
Rattus norvegicus [10] = test: Effect on behavioral activity in po dosed Sprague-Dawley rat assessed as reversal of DOI-induced inhibition of rearing behavior; type: functional
Outline: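 Adult male Sprague-Dawley rats dosed orally with compound 45 min before DOI (0.3 mg/kg), which lowers rearing. Fifteen minutes later, rearing recorded in photocell-monitored locomotor activity cages. A dose-response curve for reversal of DOI-induced rearing decrease yields an ED50.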

Rattus norvegicus [11] = test: Effect on behavioral activity in Wistar rat assessed as increase in non-rapid eye movement delta power at 1 mg/kg, po after 2 hrs; type: functional, organism-based; set-up: dose 1 mg/kg
Outline: (§3)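 Male Wistar rats (300 ± 25 g) implanted for continuous EEG/EMG recording, 1 week recovery. Repeated-measures design: each rat received each treatment, including 80% Tween-80 vehicle, in random order by oral gavage. Non-REM sleep parameters scored hourly after dosing; at least five rats per compound.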

Rattus norvegicus [12] = test: Effect on behavioral activity in Wistar rat assessed as increase in non-rapid eye movement bout length at 1 mg/kg, po after 2 hrs; type: functional, organism-based; set-up: dose 1 mg/kg; outline: as §3
[13] = Cmax in Wistar rat at 1.5 mg/kg, po; type: ADME, organism-based; set-up: dose 1.5 mg/kg, route oral; conditions: in vivo; outline: as §2
[14] = Tmax in Wistar rat at 1.5 mg/kg, po; type: ADME, organism-based; set-up: dose 1.5 mg/kg, route oral; conditions: in vivo; outline: as §2
[15] = Half life in Wistar rat at 1.5 mg/kg, po; type: ADME, organism-based; set-up: dose 1.5 mg/kg, route oral; conditions: in vivo; outline: as §2
[16] = AUC (0 to infinity) in Wistar rat at 1.5 mg/kg, po; type: ADME, organism-based; set-up: time infinity, dose 1.5 mg/kg, route oral; conditions: plasma; outline: as §2
Rattus norvegicus [17] = test: Effect on behavioral activity in Wistar rat assessed as increase in non-rapid eye movement delta power at 1.4 mg/kg, po after 2 hrs; type: functional, organism-based; set-up: dose 1.4 mg/kg; outline: as §3
[18] = biological target: 5-hydroxytryptamine receptor 2A (Rattus norvegicus, UniProt P14842); test: Displacement of [125I]DOI from rat recombinant 5HT2A receptor by scintillation counting
Rattus norvegicus [19] = test: Effect on behavioral activity in Wistar rat assessed as decrease in number of non-rapid eye movement bouts at 1.4 mg/kg, po after 2 hrs; type: functional, organism-based; set-up: dose 1.4 mg/kg; outline: as §3
[20] = Tmax in Wistar rat at 1.4 mg/kg, po; type: ADME, organism-based; set-up: dose 1.4 mg/kg, route oral; conditions: in vivo; outline: as §2
[21] = Cmax in Wistar rat at 1.4 mg/kg, po; type: ADME, organism-based; set-up: dose 1.4 mg/kg, route oral; conditions: in vivo; outline: as §2
[22] = Half life in Wistar rat at 1.4 mg/kg, po; type: ADME, organism-based; set-up: dose 1.4 mg/kg, route oral; conditions: in vivo; outline: as §2
[23] = AUC (0 to infinity) in Wistar rat at 1.4 mg/kg, po; type: ADME, organism-based; set-up: time infinity, dose 1.4 mg/kg, route oral; conditions: plasma; outline: as §2
Rattus norvegicus [24] = test: Effect on behavioral activity in Wistar rat assessed as increase in non-rapid eye movement delta power at 1.4 mg/kg, po after 1 hr; type: functional, organism-based; set-up: dose 1.4 mg/kg; outline: as §3

T1 sequence (P28223 whole entry): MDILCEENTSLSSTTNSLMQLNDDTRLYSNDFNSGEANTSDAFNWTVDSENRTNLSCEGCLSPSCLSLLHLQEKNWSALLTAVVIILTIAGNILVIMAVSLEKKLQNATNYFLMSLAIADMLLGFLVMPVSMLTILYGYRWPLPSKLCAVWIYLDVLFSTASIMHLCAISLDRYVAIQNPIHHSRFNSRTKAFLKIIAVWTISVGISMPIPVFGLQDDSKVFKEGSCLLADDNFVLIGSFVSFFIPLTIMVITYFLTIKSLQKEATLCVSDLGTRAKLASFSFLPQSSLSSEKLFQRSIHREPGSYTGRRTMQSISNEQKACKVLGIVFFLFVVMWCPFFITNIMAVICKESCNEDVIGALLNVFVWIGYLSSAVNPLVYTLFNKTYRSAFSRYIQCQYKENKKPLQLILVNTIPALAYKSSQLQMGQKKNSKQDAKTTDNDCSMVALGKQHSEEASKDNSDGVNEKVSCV
5-hydroxytryptamine receptor 2A (Rattus norvegicus, UniProt P14842), sequence (P14842 whole entry): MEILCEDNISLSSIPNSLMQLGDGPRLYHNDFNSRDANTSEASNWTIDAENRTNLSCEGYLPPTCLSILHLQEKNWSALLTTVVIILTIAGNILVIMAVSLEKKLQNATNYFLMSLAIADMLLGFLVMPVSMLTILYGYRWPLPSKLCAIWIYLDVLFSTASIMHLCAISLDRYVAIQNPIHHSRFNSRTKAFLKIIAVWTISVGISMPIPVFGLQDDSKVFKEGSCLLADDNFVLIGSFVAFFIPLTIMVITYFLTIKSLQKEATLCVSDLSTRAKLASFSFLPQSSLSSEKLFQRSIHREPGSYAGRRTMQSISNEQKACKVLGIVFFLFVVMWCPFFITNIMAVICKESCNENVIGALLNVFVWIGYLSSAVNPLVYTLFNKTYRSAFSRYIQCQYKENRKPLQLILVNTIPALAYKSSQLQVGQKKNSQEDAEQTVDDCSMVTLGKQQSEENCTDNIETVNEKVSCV

IC50 ([1]; read-out: pIC50 (converted)) | Ki [3] | Ki [4] | Ki [5] | SMILES | also measured
2 nM | 31.6 nM |  |  | COc1ccc(NC(=O)Nc2cc(C(F)(F)F)cc(C(F)(F)F)c2)cc1-c1c(Br)cnn1C | Ki [2]: 0.398 nM
3.98 nM |  | 2.51 nM | 251 nM | COc1ccc(NC(=O)Nc2cccc(C(C)=O)c2)cc1-c1c(Br)cnn1C | 
2.51 nM |  | 0.501 nM | 126 nM | COc1ccc(NC(=O)Nc2ccc(Cl)cc2C(F)(F)F)cc1-c1c(Br)cnn1C | 
0.794 nM |  | 0.501 nM | 10 nM | COc1ccc(NC(=O)Nc2ccc(Cl)cc2)cc1-c1c(Br)cnn1C | IC50 [1]: 0.7 nM; Tmax [6]: 3 h; Cmax [7]: 45 ng/mL; half-life [8]: 180 min; AUC(0-inf) [9]: 281 ng·h/mL; ED50 (Rattus norvegicus [10]): 0.5 mg/kg; Activity (Rattus norvegicus [11]): Active; Activity (Rattus norvegicus [12]): Active
0.501 nM |  | 0.158 nM | 10 nM | COc1ccc(NC(=O)Nc2ccc(Cl)cc2)cc1-c1c(Cl)cnn1C | Cmax [13]: 41 ng/mL; Tmax [14]: 6 h; half-life [15]: 300 min; AUC(0-inf) [16]: 478 ng·h/mL; ED50 (Rattus norvegicus [10]): 0.7 mg/kg; Activity (Rattus norvegicus [17]): Active; Ki [18]: 2 nM
15.8 nM |  | 0.794 nM | 15.8 nM | Cn1ncc(Br)c1-c1cc(NC(=O)Nc2ccc(Cl)cc2)ccc1OC(F)(F)F | 
50.1 nM |  |  | 794 nM | Cn1ncc(Br)c1-c1cc(NC(=O)Nc2ccc(Cl)cc2)ccc1OCCc1ccccc1 | Ki [2]: 6.31 nM
1.26 nM |  | 0.2 nM | 25.1 nM | COc1ccc(NC(=O)Nc2ccc(Cl)cc2Cl)cc1-c1c(Br)cnn1C | 
1.58 nM |  |  | 10 nM | CC(C)Oc1ccc(NC(=O)Nc2ccc(Cl)cc2)cc1-c1c(Br)cnn1C | Ki [2]: 0.316 nM
 |  |  |  | Cn1ncc(Br)c1-c1cccc(NC(=O)Nc2ccc(OC(F)(F)F)cc2)c1 | IC50 [1]: 120 nM
0.501 nM | 3.98 nM | 0.251 nM |  | COc1ccc(NC(=O)Nc2ccc(Br)cc2)cc1-c1c(Br)cnn1C | 
0.251 nM | 31.6 nM | 0.251 nM |  | COc1ccc(NC(=O)Nc2ccc(F)cc2)cc1-c1c(Br)cnn1C | Activity (Rattus norvegicus [19]): Active; Tmax [20]: 4 h; Cmax [21]: 85 ng/mL; half-life [22]: 120 min; AUC(0-inf) [23]: 507 ng·h/mL; ED50 (Rattus norvegicus [10]): 0.7 mg/kg; Activity (Rattus norvegicus [24]): Active; Activity (Rattus norvegicus [17]): Active
1.26 nM |  | 0.501 nM | 2.51 nM | COc1ccc(NC(=O)Nc2ccc(Cl)cc2)cc1-c1c(Br)cnn1C(C)C | 
0.794 nM | 3.16 nM |  |  | COc1ccc(NC(=O)Nc2ccc(Cl)c(C(F)(F)F)c2)cc1-c1c(Br)cnn1C | Ki [2]: 0.316 nM
 |  | 0.251 nM | 2 nM | CCOc1ccc(NC(=O)Nc2ccc(Cl)cc2)cc1-c1c(Br)cnn1C | 
2.51 nM |  |  | 25.1 nM | COc1ccc(NC(=O)Nc2ccc(C(C)C)cc2)cc1-c1c(Br)cnn1C | Ki [2]: 0.316 nM
6.31 nM | 63.1 nM | 0.501 nM |  | COc1ccc(NC(=O)Nc2cccc(C#N)c2)cc1-c1c(Br)cnn1C | 
3.98 nM | 63.1 nM | 1 nM |  | COc1ccc(NC(=O)Nc2cc(C(F)(F)F)cc(C(F)(F)F)c2)cc1-c1c(Cl)cnn1C | 
